Data on twelve molecules can be found in ChEMBL document CHEMBL1938301, “Cyclohexane 1,3-diones and their inhibition of mutant SOD1-dependent protein aggregation and toxicity in PC12 cells” (Bioorg Med Chem, 2012).

Data set [1] relates to PC-12. The data set is described as follows: Inhibition of SOD1 G93A mutant protein aggregation-mediated cytotoxicity in rat PC12 cells expressing yellow fluorescent protein assessed as increase in cell viability relative to radicicol. It counts as cell-based. Also noted: concentration or dose not given beside the values. The method in brief:
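PC12 cells expressing G93A SOD1-YFP; MG132 proteasome inhibition induces cytotoxic mutant SOD1 aggregates. Cell survival measured as protection read-out; efficacy expressed relative to radicicol positive control.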

The subject of a further data set is Cerebral cortex neuron. Put plainly: Cytoprotective activity against MG132-induced cytotoxicity in rat primary cortical neurons cells assessed as cell viability at 100 uM pre-treated for 24 hrs before MG132-induction measured after 48 hrs by Calcein-AM-based fluorimetry. It counts as functional. In a few lines: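 Neurons from E18 rat cortex (Sprague-Dawley or Fischer 344), papain-dissociated, plated at 20,000 cells/well on poly-D-lysine, cultured 5 days in Neurobasal/B27 (~90% neurons). Six-point series from 100 μM top in roughly one-third steps, 24 h pre-incubation, then MG132 100 nM final. Viability read 48 h later by Calcein-AM (1 μM, 20 min, RT) fluorescence. Active if ≥5 SD above MG132 controls.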

The next data set concerns HeLa. The data set is described as follows: Cytoprotective activity against MG132-induced cytotoxicity in human HeLa cells assessed as cell viability at 100 uM pre-treated for 24 hrs before MG132-induction measured after 48 hrs by Calcein-AM-based fluorimetry. The class given is functional.
The subject of another data set is SH-SY5Y. Put plainly: Cytoprotective activity against MG132-induced cytotoxicity in human SH-SY5Y cells assessed as cell viability at 100 uM pre-treated for 24 hrs before MG132-induction measured after 48 hrs by Calcein-AM-based fluorimetry. It counts as functional.
Another data set relates to HEK293. The data set is described as follows: Cytoprotective activity against MG132-induced cytotoxicity in human HEK293 cells assessed as cell viability at 100 uM pre-treated for 24 hrs before MG132-induction measured after 48 hrs by Calcein-AM-based fluorimetry. The class given is functional.
The subject of data set [2] is PC-12. The data set is described as follows: Cytoprotective activity against MG132-induced cytotoxicity in rat PC12 cells assessed as cell viability at 100 uM pre-treated for 24 hrs before MG132-induction measured after 48 hrs by Calcein-AM-based fluorimetry. It counts as functional.
For data set [3], the system named is PC-12. The data set is described as follows: (§1) Inhibition of SOD1 G93A mutant protein aggregation-mediated cytotoxicity in rat PC12 cells expressing yellow fluorescent protein assessed as increase in cell viability. The class given is cell-based.
For a further data set, the system named is Liver microsomes. Put plainly: Half life in human liver microsomes at 5 uM by LC-MS/MS analysis. The class given is ADME, Microsome. In a few lines: (§2)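 Incubation at 37 °C, in duplicate, with human or mouse liver microsomes (0.275 mg/mL protein) in 100 mM potassium phosphate pH 7.4 with 2 mM NADPH and 3 mM MgCl2. A minus-NADPH control was run. Samples were taken at 15 s and at 10, 20, 40 and 60 min, quenched in acidified acetonitrile with internal standard, and parent was quantified by LC-MS/MS. T1/2 = ln2/k from an exponential fit.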
For orientation: Liver microsomes are a subcellular fraction often used to study metabolism.

Data set [4] deals with Caco-2. Put plainly: Apparent permeability from apical to basolateral side of human Caco2 cells at 50 uM after 2 hrs […]. The note with it: caco-2, 2 h. It counts as ADME, cell-based. In a few lines: (§3)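 Caco-2 monolayers on collagen-coated inserts, differentiated 3 weeks. The compound is dosed at 50 μM in HEPES/HBSS/glucose buffer, apical pH 6.5 and basolateral pH 7.4. For A→B, compound and 100 μM Lucifer yellow go apical. For B→A, compound goes basolateral with Lucifer yellow apical. Incubation is 2 h. Lucifer yellow fluorescence checks monolayer integrity (<1% transport). Papp = (dQ/dt)/(c0·A), in 10−6 cm/s.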
A general note: Caco-2 cells form a polarised layer with tight junctions and transporters.

For the next data set, the system named is Liver. The data set is described as follows: Half life in mouse liver microsomes at 5 uM by LC-MS/MS analysis. The class given is ADME, Microsome. The method in brief:
as §2

For data set [5], the system named is Caco-2. The data set is described as follows: Apparent permeability from basolateral to apical side of human Caco2 cells at 50 uM after 2 hrs […]. The class given is ADME, cell-based. The following applies: caco-2, 2 h. The method in brief: as §3
The test system of another data set is Plasma. Put plainly: Half life in mouse plasma at 5 uM by LC-MS/MS analysis. It counts as ADME, cell-free. In a few lines:
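Mouse plasma incubation at 37 °C in duplicate alongside a PBS control, with warfarin and diltiazem as controls. Time points at 15 s and 10, 20, 40 and 60 min; samples precipitated with acetonitrile containing internal standard, then LC-MS/MS. Plasma/PBS response ratio gave % remaining, fitted first-order for half-life.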

In data set [6] the test system is Caco-2. The data set is described as follows: Efflux ratio of permeability from basolateral to apical over apical to basolateral side in human Caco2 cells at 50 uM after 2 hrs […]. The class given is ADME, cell-based. The note with it: caco-2, 2 h. The method in brief: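 Caco-2 monolayers were grown for three weeks on collagen-coated inserts and fed every 2 days. The transport buffer was 10 mM HEPES with 1.98 g/L glucose in HBSS, pH 6.5 apical and pH 7.4 basolateral. Compound was added at 50 μM on the donor side, with 100 μM Lucifer yellow apically, for 2 h. Compound was quantified by LC-MS/MS; Lucifer yellow fluorescence checked monolayer integrity. Papp = (dQ/dt)/(c0·A); ratio taken as B→A over A→B.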

Data set [7] is described as follows: as §1. It counts as cell-based. The following applies: PC-12.
A short description of data set [8]: Oral bioavailability in Sprague-Dawley rat at 1 mg/kg. The class given is ADME, organism-based. The note with it: in vivo.
Data set [9] is described as follows: Toxicity in mouse administered as ip starting at 5 mg/kg and doubling the compound bid each day. It counts as organism-based. Also noted: dose 5 mg/kg, route intraperitoneal. The note with it: in vivo. The method in brief: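 Maximum tolerated dose in mice by intraperitoneal injection. Dosing began at 5 mg/kg and was doubled b.i.d. each day, given once in the morning and once mid-afternoon.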

Data set [10] has as its system Rattus norvegicus. Put plainly: Dose normalised AUC in Sprague-Dawley rat at 1 mg/kg, iv. It counts as ADME, organism-based. Also noted: dose 1 mg/kg, route intravenous. The note with it: in vivo.
Data set [11] in a line: Volume of distribution at steady state in Sprague-Dawley rat at 1 mg/kg, iv. It counts as ADME, organism-based. Also noted: dose 1 mg/kg, route intravenous. The following applies: in vivo, read-out: Vdss.
The nature of data set [12]: AUClast in Sprague-Dawley rat at 1 mg/kg, po. The class given is ADME, organism-based. Also noted: time 0 - last, dose 1 mg/kg, route oral. The following applies: plasma.
Another data set addresses hERG (KCNH2) (Homo sapiens, UniProt Q12809). Put plainly: Inhibition of human ERG expressed in HEK293 cells at 10 uM. The class given is cell-based. The following applies: HEK293 cells expressing hERG. Background: The hERG channel carries a current that helps repolarise heart muscle cells.
Data set [13] has as its system Rattus norvegicus. Put plainly: Dose normalised AUC in Sprague-Dawley rat at 1 mg/kg, po. The class given is ADME, organism-based. Also noted: dose 1 mg/kg, route oral. The note with it: in vivo.
Data set [14] in a line: Half life in Sprague-Dawley rat at 1 mg/kg, po. The class given is ADME, organism-based. Also noted: dose 1 mg/kg, route oral. The following applies: in vivo.
The nature of data set [15]: AUClast in Sprague-Dawley rat at 1 mg/kg, iv. The note with it: plasma. It counts as ADME, organism-based. Also noted: time 0 - last, dose 1 mg/kg, route intravenous.
A short description of data set [16]: Ratio of drug level in brain to plasma in mutant SOD1 G93A transgenic mouse at 50 mg/kg, ip after 4 hrs. The note with it: read-out: BPR. It counts as ADME, organism-based. Also noted: dose 50 mg/kg, route intraperitoneal. The method in brief:
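Single i.p. bolus of 50 mg/kg in G93A SOD1 transgenic mice (18 animals). Blood and brain sampled at 0–24 h, snap-frozen in liquid nitrogen and stored at −80 °C. Brain and plasma concentrations were compared at 4 h, within the plasma plateau.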

The next data set is described as follows: in vivo. The note with it: Sprague-Dawley, rat, po, 1 mg/kg.
A short description of data set [17]: Solubility of the compound in phosphate buffer saline after 1 hrs by spectrophotometry. It counts as physicochemical. The following applies: phosphate buffered saline. The method in brief:
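DMSO stocks at 100× final (threefold serial dilutions) diluted into PBS and held 1 h at room temperature. Precipitate checked visually and by absorbance at 450 nm. The solubility limit was taken as the highest concentration not cloudy and with absorbance not above background.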

Data set [18] in a line: Clearance in Sprague-Dawley rat at 1 mg/kg, iv. The class given is ADME, organism-based. Also noted: dose 1 mg/kg, route intravenous. The note with it: in vivo.
Data set [19] in a line: Half life in Sprague-Dawley rat at 1 mg/kg, iv. Also noted: dose 1 mg/kg, route intravenous. The following applies: in vivo. The class given is ADME, organism-based.
The nature of data set [20]: Cmax in Sprague-Dawley rat at 1 mg/kg, po. The class given is ADME, organism-based. Also noted: dose 1 mg/kg, route oral. The note with it: in vivo.

SMILES strings stand for the structures. The source made the active and inactive calls. Bounds are passed on as bounds.

Sequence of hERG (KCNH2) (Q12809 whole entry): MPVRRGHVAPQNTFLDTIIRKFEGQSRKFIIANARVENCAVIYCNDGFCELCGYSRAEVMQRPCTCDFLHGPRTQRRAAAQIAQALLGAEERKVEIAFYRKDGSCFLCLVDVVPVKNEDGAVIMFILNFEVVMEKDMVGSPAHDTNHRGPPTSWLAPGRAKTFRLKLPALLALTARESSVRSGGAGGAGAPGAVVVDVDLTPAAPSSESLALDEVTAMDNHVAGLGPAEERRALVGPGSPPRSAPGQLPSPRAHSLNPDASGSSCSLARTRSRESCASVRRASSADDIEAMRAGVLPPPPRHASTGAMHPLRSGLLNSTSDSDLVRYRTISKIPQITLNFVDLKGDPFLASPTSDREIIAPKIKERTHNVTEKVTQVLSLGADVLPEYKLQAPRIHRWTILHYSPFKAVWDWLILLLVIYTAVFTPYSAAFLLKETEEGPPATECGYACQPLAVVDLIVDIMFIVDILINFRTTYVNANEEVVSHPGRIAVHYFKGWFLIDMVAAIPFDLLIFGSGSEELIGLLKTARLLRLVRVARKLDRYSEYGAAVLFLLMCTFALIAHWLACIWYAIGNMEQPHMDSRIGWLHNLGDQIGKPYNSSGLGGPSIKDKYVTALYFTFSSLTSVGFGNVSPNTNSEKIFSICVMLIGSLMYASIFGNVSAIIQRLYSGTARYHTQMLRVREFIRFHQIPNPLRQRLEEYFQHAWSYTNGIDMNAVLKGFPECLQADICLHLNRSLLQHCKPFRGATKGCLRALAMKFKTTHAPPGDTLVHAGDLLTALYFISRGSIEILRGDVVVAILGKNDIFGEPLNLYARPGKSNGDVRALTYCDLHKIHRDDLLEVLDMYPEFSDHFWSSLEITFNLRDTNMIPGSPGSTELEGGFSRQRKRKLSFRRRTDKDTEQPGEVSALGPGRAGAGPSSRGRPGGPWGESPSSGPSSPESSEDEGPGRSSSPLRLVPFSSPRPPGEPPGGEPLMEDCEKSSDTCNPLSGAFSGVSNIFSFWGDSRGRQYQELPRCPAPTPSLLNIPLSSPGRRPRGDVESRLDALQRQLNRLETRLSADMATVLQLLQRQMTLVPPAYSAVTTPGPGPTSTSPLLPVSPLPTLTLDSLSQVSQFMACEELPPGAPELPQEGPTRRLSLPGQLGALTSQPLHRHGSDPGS

For `O=C1CC(=O)N(CCc2ccccc2)C(=O)N1CCc1ccccc1`, the Efficacy with PC-12 [1] was 100%. Besides, the outcome in the data set with Cerebral cortex neuron, in the data set on HeLa, in the data set on SH-SY5Y, in the data set with HEK293 and in the data set on PC-12 [2] was Active.
Turning to `O=c1cc(COc2cc(Cl)cc(Cl)c2)[nH][nH]1`, the result in the data set on Cerebral cortex neuron, in the data set with HeLa, in the data set on SH-SY5Y, in the data set on HEK293 and with PC-12 [2] was Active.
With `C[C@@H]1C[C@H]2O[C@@H]2/C=C\C=C\C(=O)Cc2c(Cl)c(O)cc(O)c2C(=O)O1`, the Efficacy with PC-12 [3] stood at 85%.
As for `CC(Oc1cc(C(F)(F)F)cc(C(F)(F)F)c1)C1CC(=O)CC(=O)C1` (racemic), in the data set on PC-12 [1], the Efficacy is 100%. Also, the t1/2 is 1.18 h in the data set on Liver microsomes, 0.75 h in the data set with Liver and more than 1 h in the data set on Plasma. Besides, the results for the Papp in the data set with Caco-2 [4] and in the data set with Caco-2 [5] were 24.8 cm'-6/s and 3.1 cm'-6/s, respectively. Moreover, in the data set on Caco-2 [6], the Ratio is recorded as 0.1. Besides, the half-maximal effective concentration (EC50) (commonly the midpoint of the concentration-response curve) in data set [7] stood at 0.7 µM.
Take `O=C1CC(=O)CC(c2c(Cl)cc(Cl)cc2Cl)C1`: the Efficacy in the data set with PC-12 [1] came out at 100%. Further, in data set [7], the EC50 worked out at 7.01 µM.
Taken in the same sequence, the figures for `O=C1CC(=O)CC(c2ccc(C(F)(F)F)cc2)C1` were 100% and 8.3 µM.
Take `Cc1cccc(C2CC(=O)CC(=O)C2)c1`: the Efficacy with PC-12 [1] was 100%. Further, the EC50 in data set [7] turned out to be 4.81 µM.
Taken in the same sequence, the figures for `O=C1CC(=O)CC(c2ccoc2)C1` were 100% and more than 32 µM.
The corresponding values for `O=C1CC(=O)CC(c2cccc(Oc3cc(Cl)cc(Cl)c3)c2)C1` are 100% and 6.66 µM.
The corresponding values for `O=C1CC(=O)CC(c2ccccc2Oc2ccc(F)cc2)C1` are 100% and 1.16 µM.
Regarding `O=C1CC(=O)CC(c2cc(C(F)(F)F)cc(C(F)(F)F)c2)C1`, in the data set with PC-12 [1], the Efficacy amounted to 100%. Further, the outcome with Cerebral cortex neuron, with HeLa, with SH-SY5Y and in the data set with HEK293 was inactive. In addition, the t1/2 result in the data set on Liver microsomes and in the data set with Liver was “>= 180 min” in each case. Besides, the bioavailability – broadly, dose-corrected exposure relative to a reference, in per cent – in [8] was found to be 89%. Also, in [9], the MTD is 80 mg/kg. Also, the AUC/dose is 1996 ng·h/mL with Rattus norvegicus [10] and 1774 ng·h/mL with Rattus norvegicus [13]. Moreover, in data set [11], the Vd was found to be 1.5 L/kg. For the same molecule, the exposure AUC(0-t) (as a rule, the area under the concentration-time curve up to a stated or last time point) was found to be 1760 ng·h/mL in data set [12] and 1980 ng·h/mL in data set [15]. Moreover, the inhibition (as a rule, the percentage by which the read-out fell short of the control) at 10 µM against hERG (KCNH2) is 7.8%. The results for the Papp with Caco-2 [4] and in the data set on Caco-2 [5] were 38 cm'-6/s and 5.7 cm'-6/s, respectively. In addition, the half-life (commonly the time in which the quantity being followed falls by half) in [14] was 3.2 h; in data set [19] it was 3.7 h. For the same molecule, the Kp at 4 h in data set [16] came to 0.86. Also, the time of peak concentration (Tmax) (commonly the time at which the peak concentration occurs) in “in vivo” is 0.5 h. Also, the solubility (as a rule, the concentration that dissolves in the medium under given conditions) at 1 h in data set [17] is not below 500 µM. Also, the half-maximal effective concentration (EC50) in data set [7] amounted to 0.7 µM. The result with PC-12 [2] was Active. Moreover, the clearance (commonly a measure of how efficiently the substance is removed, as volume per time) in data set [18] is 8.4 mL/min/kg. Also, in [20], the peak level (Cmax) was 468 ng/mL.
As to `CCc1ccc(C2CC(=O)CC(=O)C2)cc1`, the Efficacy in the data set with PC-12 [1] was 100%. Also, the concentration for a half-maximal effect (EC50) in [7] amounted to 2.22 µM.
